For series [1], the system named is ASPC1. Kind of series: Cytotoxicity against wild type human AsPC1 cells assessed as cell growth. The class given is cell-based. In short, it runs like this:
(§1)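 Cells seeded at 10,000/well. Dox-inducible lines were induced with 100 ng/mL doxycycline, then treated 24 h later with compound at 16 two-fold dilutions (0.0003–10 μM) plus 5 μM midazolam, in 0.66% DMSO final, for 24 h. Phase-contrast confluence imaging followed. Values were normalized to six 0.66% DMSO replicates and fitted with a three-parameter log(inhibitor) vs response curve.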

For series [2], the system named is ASPC1. Kind of series: Cytotoxicity against CRISPR/Cas9-mediated CYP3A5 knock-out human AsPC1 cells assessed as cell growth. The class given is ADME, cell-based. In short, it runs like this: as §1
For series [3], the system named is ASPC1. The experiment in a line: Cytotoxicity against CRISPR/Cas9-mediated CYP3A5 knock-out and doxycycline-induced CYP3A5 overexpressing human AsPC1 cells assessed as cell growth. The format is ADME, cell-based. The gist of the method:
as §1

Series [4] relates to ASPC1. Kind of series: Cytotoxicity against doxycycline-induced CYP3A5 overexpressing wild type human AsPC1 cells assessed as cell growth. The class given is ADME, cell-based. The gist of the method:
as §1

Series [5] deals with ASPC1. The experiment in a line: Cytotoxicity against CRISPR/Cas9-mediated CYP3A5 knock-out and lentiviral pLVX-TRE3G-ZsGreen1-CYP3A4 transduced human AsPC1 cells overexpressing CYP3A4 assessed as cell growth. The format is ADME, cell-based. The gist of the method: as §1
Series [6] has as its system ASPC1. The experiment in a line: Increase in CYP3A4 expression in CRISPR/Cas9-mediated CYP3A5 knock-out and doxycycline-induced CYP3A4 overexpressing human AsPC1 cells at 1 uM after 24 hrs by Western blot analysis. The format is ADME, cell-based. The following applies: aspc1, 24 h. In short, it runs like this: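 Overexpression was induced with 100 ng/mL doxycycline. […] Blots were probed with anti-CYP3A4 K03 (also detects CYP3A5) and β-actin, with infrared dye secondaries. Bands were normalized to actin across triplicate gels, with DMSO set as 1.0.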

The target in another series is CYP3A5 (Homo sapiens, UniProt P20815). The experiment in a line: Inhibition of human recombinant CYP3A5 expressed in supersomes assessed as decrease in formation of D-luciferin at 1.89 uM using luciferin-IPA as substrate incubated for 10 mins in presence of NADPH by P450-Glo luminescence assay relative to control. The following applies: probe luciferin-IPA.
Series [7] concerns ASPC1. Kind of series: Cytotoxicity against lentiviral pLVX-TRE3G-ZsGreen1-CYP3A5 transduced wild type human AsPC1 cells overexpressing CYP3A5 assessed as cell growth. The class given is ADME, cell-based. In short, it runs like this: as §1
Series [8] deals with ASPC1. The experiment in a line: Cytotoxicity against CRISPR/Cas9-mediated CYP3A5 knock-out and lentiviral pLVX-TRE3G-ZsGreen1-CYP3A5 transduced human AsPC1 cells overexpressing CYP3A5 assessed as cell growth. The format is ADME, cell-based. In short, it runs like this: as §1
Series [9] concerns ASPC1. The experiment in a line: Cytotoxicity against CRISPR/Cas9-mediated CYP3A5 knock-out and doxycycline-induced CYP3A4 overexpressing human AsPC1 cells assessed as cell growth. The format is ADME, cell-based. In short, it runs like this: as §1
The target in the next series is Cytochrome P450 3A4 (Homo sapiens, UniProt P08684). Kind of series: Binding affinity to His-tagged CYP3A4 (unknown origin) expressed in Escherichia coli DH5alpha assessed as induction of HS formation by EPR spectroscopy. The format is ADME. In short, it runs like this: (§2)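 Continuous-wave X-band EPR of purified recombinant enzyme, alone and in complex with ligand. Spectra were compared against the ligand-free form.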

In series [10] the target is T1, Cytochrome P450 3A5 (Homo sapiens, UniProt P20815). The experiment in a line: Binding affinity to His-tagged CYP3A5 (unknown origin) expressed in Escherichia coli DH5alpha assessed as five-coordinate HS ferric heme iron state formation with displacement of distal water ligand by EPR spectroscopy. In short, it runs like this: as §2
Series [11] addresses T1, Cytochrome P450 3A5. Kind of series: Binding affinity to heme in His-tagged CYP3A5 (unknown origin) expressed in Escherichia coli DH5alpha assessed as formation of five-coordinate ferric heme iron by measuring type 1 Soret shift from 417 nm (low spin) to 395 nm (high spin) by UV-vis spectrophotometric titration analysis. In short, it runs like this:
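Purified recombinant His-tagged CYP3A5 titrated with successive ligand additions until heme absorbance stopped changing. The ligand-free spectrum was subtracted to give difference spectra. Peak-minus-trough values were plotted against ligand concentration and fitted to a binding equation for Kd. Wavelength pairs: ΔA 386–418 nm for the type I shift; ΔA 432–410 nm for the type II shift.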

SMILES strings stand for the structures.

T1 sequence (P20815 whole entry): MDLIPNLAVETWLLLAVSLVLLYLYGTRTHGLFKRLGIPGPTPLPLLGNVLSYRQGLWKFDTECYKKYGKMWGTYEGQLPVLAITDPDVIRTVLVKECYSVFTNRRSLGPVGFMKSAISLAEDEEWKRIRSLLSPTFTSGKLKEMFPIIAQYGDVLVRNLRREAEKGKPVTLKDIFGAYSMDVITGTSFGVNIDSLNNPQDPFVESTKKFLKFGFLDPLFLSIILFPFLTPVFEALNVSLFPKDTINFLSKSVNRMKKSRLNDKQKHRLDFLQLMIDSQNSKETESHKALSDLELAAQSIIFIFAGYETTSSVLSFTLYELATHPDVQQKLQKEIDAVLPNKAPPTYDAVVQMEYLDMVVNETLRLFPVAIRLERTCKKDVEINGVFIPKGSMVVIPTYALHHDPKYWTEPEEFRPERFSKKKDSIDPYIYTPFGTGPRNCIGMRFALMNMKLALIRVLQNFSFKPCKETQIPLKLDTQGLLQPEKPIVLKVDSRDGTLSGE
CYP3A5, sequence (P20815 whole entry): as above
Cytochrome P450 3A4, sequence (P08684 whole entry): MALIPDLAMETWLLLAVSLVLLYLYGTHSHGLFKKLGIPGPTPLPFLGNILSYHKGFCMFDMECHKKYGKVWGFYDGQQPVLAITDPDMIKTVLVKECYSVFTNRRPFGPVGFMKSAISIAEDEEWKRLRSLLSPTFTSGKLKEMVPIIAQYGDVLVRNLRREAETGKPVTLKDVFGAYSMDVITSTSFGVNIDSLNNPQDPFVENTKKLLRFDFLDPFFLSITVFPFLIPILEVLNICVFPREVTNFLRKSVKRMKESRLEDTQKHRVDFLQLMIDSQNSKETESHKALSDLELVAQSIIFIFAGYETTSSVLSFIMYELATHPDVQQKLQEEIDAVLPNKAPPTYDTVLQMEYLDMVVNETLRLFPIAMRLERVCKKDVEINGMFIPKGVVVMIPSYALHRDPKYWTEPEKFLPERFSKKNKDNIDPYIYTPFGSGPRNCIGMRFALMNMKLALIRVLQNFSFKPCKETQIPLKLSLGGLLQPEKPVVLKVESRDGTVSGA

Turning to `CC(=O)N1CCN(c2ccc(OCC3COC(Cn4ccnc4)(c4ccc(Cl)cc4Cl)O3)cc2)CC1` (stereo not drawn) [KETOCONAZOLE], the Activity entry was “Non-Toxic” in the series with ASPC1 [1]; “Non-Toxic” in the series with ASPC1 [2]; “Non-Toxic” with ASPC1 [3]; “Non-Toxic” in the series on ASPC1 [4]; “Non-Toxic” with ASPC1 [5]; “Active” with ASPC1 [6]. For the same compound, the Activity result with ASPC1 [7], in the series with ASPC1 [8] and with ASPC1 [9] was “Non-Toxic” in each case. Moreover, on CYP3A5, the inhibition (in general, the share of the control response that was lost under treatment) at 10 min, 1.89 µM amounted to 100%.

Regarding `Cc1ncc2n1-c1ccc(Cl)cc1C(c1ccccc1F)=NC2` [MIDAZOLAM], the outcome at Cytochrome P450 3A4, on Cytochrome P450 3A5 [10] and at Cytochrome P450 3A5 [11] was Active.

Source of the values: ChEMBL document CHEMBL4321880 (J Med Chem, 2020).
